Source: ChEMBL document CHEMBL4665823, “Assessing the Perturbing Effects of Drugs on Lipid Bilayers Using Gramicidin Channel-Based In Silico and In Vitro Assays” (J Med Chem, 2020)
Active and inactive are the calls of the source. The rule behind the calls is not given here.

Legend:
Lipid bilayer [1] = test: Induction of membrane perturbation in DC22:1PC LUV bilayer assessed as change in deltaG for pure gramicidin monomer to dimer by fluorescence quenching assay (reference value: 0 kcal/mol)
Lipid bilayer [2] = test: Induction of membrane perturbation in DC20:1PC LUV bilayer assessed as fluorescence quench rate by measuring gramicidin mixture monomer to dimer equilibrium at 1800 uM by fluorescence quenching assay
Lipid bilayer [3] = test: Induction of membrane perturbation in DC22:1PC LUV bilayer assessed as effect on potential of mean force by measuring reduction in deltaG for gramicidin mixture monomer to dimer and pure gramicidin-bilayer by fluorescence quenching assay
Lipid bilayer [4] = test: Induction of membrane perturbation in DC22:1PC LUV bilayer assessed as fluorescence quench rate by measuring increase in R(drug)/R(control) ratio by fluorescence quenching assay
Procedure, shortened: (§1)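 ANTS-loaded (25 mM) DC22:1PC LUVs with gD at gramicidin:lipid 1:2000, rehydrated to 10 mM lipid, 3 h equilibration, 1 min sonication. Drug-exposed vesicles were incubated ≥10 min at 25 °C in the dark, then mixed by stopped-flow with Tl+ quench buffer (50 mM TlNO3, pH 7). Fluorescence (ex 352, em >450 nm) was fitted to a stretched exponential; rate given relative to drug-free control.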

Lipid bilayer [5] = test: Induction of membrane perturbation in DC18:1PC LUV bilayer assessed as fluorescence quench rate by measuring gramicidin mixture monomer to dimer equilibrium at 1800 uM by fluorescence quenching assay
Procedure, shortened: (§2)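 DC18:1PC LUVs (gramicidin mixture gD:lipid 1:40,000) loaded with 25 mM ANTS at 10 mM lipid, equilibrated 3 h at room temperature, sonicated 1 min, about 130 nm diameter. Drug added; samples held ≥10 min at 25 °C in the dark, then stopped-flow mixed with 50 mM TlNO3/94 mM NaNO3/10 mM HEPES, pH 7. Ex 352 nm, em >450 nm; quench rate from stretched-exponential fit.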

Lipid bilayer [6] = test: Induction of membrane perturbation in DC22:1PC LUV bilayer assessed as fluorescence quench rate by measuring gramicidin mixture monomer to dimer equilibrium at 1800 uM by fluorescence quenching assay; procedure, shortened: as §1
Lipid bilayer [7] = test: Induction of membrane perturbation in DC22:1PC LUV bilayer assessed as change in deltaG for gramicidin mixture monomer to dimer by fluorescence quenching assay (reference value: 0 kcal/mol)
Lipid bilayer [8] = test: Induction of membrane perturbation in DC22:1PC LUV bilayer assessed as fluorescence quench rate by measuring gramicidin mixture monomer to dimer equilibrium at 300 uM by fluorescence quenching assay; procedure, shortened: as §1
Lipid bilayer [9] = test: Induction of membrane perturbation in DC20:1PC LUV bilayer assessed as fluorescence quench rate by measuring gramicidin mixture monomer to dimer equilibrium at 300 uM by fluorescence quenching assay
Lipid bilayer [10] = test: Induction of membrane perturbation in DC18:1PC LUV bilayer assessed as fluorescence quench rate by measuring gramicidin mixture monomer to dimer equilibrium at 300 uM by fluorescence quenching assay; procedure, shortened: as §2
Lipid bilayer [11] = test: Induction of membrane perturbation in DC22:1PC LUV bilayer assessed as fluorescence quench rate by measuring gramicidin mixture monomer to dimer equilibrium at 30 uM by fluorescence quenching assay; procedure, shortened: as §1
Lipid bilayer [12] = test: Induction of membrane perturbation in DC20:1PC LUV bilayer assessed as fluorescence quench rate by measuring gramicidin mixture monomer to dimer equilibrium at 30 uM by fluorescence quenching assay
Lipid bilayer [13] = test: Induction of membrane perturbation in DC18:1PC LUV bilayer assessed as fluorescence quench rate by measuring gramicidin mixture monomer to dimer equilibrium at 30 uM by fluorescence quenching assay; procedure, shortened: as §2
Lipid bilayer [14] = test: Induction of membrane perturbation in DC22:1PC LUV bilayer assessed as fluorescence quench rate by measuring increase in R(drug)/R(control) ratio at gD:lipid molar ratio of > 1:400 in presence of 10 mol % cholesterol by fluorescence quenching assay
Procedure, shortened: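 Cholesterol added at 10 mol % before LUV formation; DC22:1PC vesicles made with gD:lipid molar ratios between 1:200 and 1:2000, ANTS-loaded. Tl+ influx was followed by stopped-flow fluorescence quench at 25 °C (ex 352 nm, em >450 nm), and traces were fitted to a stretched exponential.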

Lipid bilayer [15] = test: Induction of membrane perturbation in DC22:1PC LUV bilayer assessed as effect on potential of mean force by measuring increase in deltaG for gramicidin mixture monomer to dimer and pure gramicidin-bilayer by fluorescence quenching assay
Procedure, shortened: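 ΔΔG(monomer↔dimer) was derived from Tl+/ANTS quench-rate ratios in DC22:1PC LUVs at 1:2000 gramicidin:lipid. Ratios were adjusted for estimated bilayer drug mole fraction and extrapolated linearly to a drug:lipid ratio of 0.084, matching the coarse-grained simulations. Stopped-flow was run at 25 °C.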

Lipid bilayer [16] = test: Induction of membrane perturbation in DC20:1PC LUV bilayer assessed as fluorescence quench rate by measuring gramicidin mixture monomer to dimer equilibrium at 30000 uM by fluorescence quenching assay
Lipid bilayer [17] = test: Induction of membrane perturbation in DC22:1PC LUV bilayer assessed as fluorescence quench rate by measuring gramicidin mixture monomer to dimer equilibrium at 30000 uM by fluorescence quenching assay
Lipid bilayer [18] = test: Induction of membrane perturbation in DC22:1PC LUV bilayer assessed as fluorescence quench rate by measuring reduction in R(drug)/R(control) ratio by fluorescence quenching assay
Lipid bilayer [19] = test: Induction of membrane perturbation in DC18:1PC LUV bilayer assessed as fluorescence quench rate by measuring gramicidin mixture monomer to dimer equilibrium at 30000 uM by fluorescence quenching assay
Lipid bilayer [20] = test: Induction of membrane perturbation in DC20:1PC LUV bilayer assessed as fluorescence quench rate by measuring gramicidin mixture monomer to dimer equilibrium at 100 uM by fluorescence quenching assay
Lipid bilayer [21] = test: Induction of membrane perturbation in DC22:1PC LUV bilayer assessed as fluorescence quench rate by measuring gramicidin mixture monomer to dimer equilibrium at 100 uM by fluorescence quenching assay
Lipid bilayer [22] = test: Induction of membrane perturbation in DC18:1PC LUV bilayer assessed as fluorescence quench rate by measuring gramicidin mixture monomer to dimer equilibrium at 100 uM by fluorescence quenching assay
Lipid bilayer [23] = test: Induction of membrane perturbation in DC18:1PC LUV bilayer assessed as effect on potential of mean force by measuring reduction in deltaG for gramicidin mixture monomer to dimer and pure gramicidin-bilayer by fluorescence quenching assay
Lipid bilayer [24] = test: Induction of membrane perturbation in DC20:1PC LUV bilayer assessed as fluorescence quench rate by measuring gramicidin mixture monomer to dimer equilibrium at 10 uM by fluorescence quenching assay
Lipid bilayer [25] = test: Induction of membrane perturbation in DC22:1PC LUV bilayer assessed as fluorescence quench rate by measuring gramicidin mixture monomer to dimer equilibrium at 10 uM by fluorescence quenching assay; procedure, shortened: as §1
Lipid bilayer [26] = test: Induction of membrane perturbation in DC18:1PC LUV bilayer assessed as fluorescence quench rate by measuring gramicidin mixture monomer to dimer equilibrium at 10 uM by fluorescence quenching assay; procedure, shortened: as §2

Structure (SMILES)	deltaG (Lipid bilayer [1])	Activity (Lipid bilayer [3])	Activity (Lipid bilayer [4])	deltaG (Lipid bilayer [7])	other results
CCCCCCCCO	-1.67 kJ/mol	Active	Dose-dependent effect	-1.26 kJ/mol	Activity (Lipid bilayer [2]): inactive; Activity (Lipid bilayer [5]): inactive; Activity (Lipid bilayer [6]): Active
CCCCCCCCCCCCOP(=O)([O-])OCC[N+](C)(C)C	-2.09 kJ/mol	Active	Dose-dependent effect	-2.09 kJ/mol	Activity (Lipid bilayer [8]): Active; Activity (Lipid bilayer [9]): inactive; Activity (Lipid bilayer [10]): inactive
CC(C)(C)CC(C)(C)c1ccc(OCCOCCOCCOCCOCCOCCOCCOCCOCCOCCO)cc1	-6.28 kJ/mol	Active	Dose-dependent effect	-6.69 kJ/mol	Activity (Lipid bilayer [11]): Active; Activity (Lipid bilayer [12]): inactive; Activity (Lipid bilayer [13]): inactive
CC(C)CCC[C@@H](C)[C@H]1CC[C@H]2[C@@H]3CC=C4C[C@@H](O)CC[C@]4(C)[C@H]3CC[C@]12C	10.5 kJ/mol				Activity (Lipid bilayer [14]): Active; Activity (Lipid bilayer [15]): Active
Oc1ccc(/C=C/c2cc(O)cc(O)c2)cc1	-7.11 kJ/mol	Active	Dose-dependent effect	-7.53 kJ/mol	Activity (Lipid bilayer [11]): Active; Activity (Lipid bilayer [12]): inactive; Activity (Lipid bilayer [13]): inactive
C1CCCCC1	0 kJ/mol			0 kJ/mol	Activity (Lipid bilayer [16]): inactive; Activity (Lipid bilayer [17]): Active; Activity (Lipid bilayer [18]): Dose-dependent effect; Activity (Lipid bilayer [15]): Active; Activity (Lipid bilayer [19]): inactive
COc1cc(CNC(=O)CCCC/C=C/C(C)C)ccc1O	-2.09 kJ/mol	Active		-2.51 kJ/mol	Activity (Lipid bilayer [20]): inactive; Activity (Lipid bilayer [21]): Active; Activity (Lipid bilayer [22]): inactive; Activity (Lipid bilayer [23]): Active
CCCCCCCCCCCCOCCOCCOCCOCCOCCOCCO	-5.86 kJ/mol	Active	Dose-dependent effect	-6.28 kJ/mol	Activity (Lipid bilayer [24]): inactive; Activity (Lipid bilayer [25]): Active; Activity (Lipid bilayer [26]): inactive
